A selection: hits, their analogues and other compounds. The true share with any hit is near 2.9%.
CaV13 ICDI inh: Primary screen for inhibitors of IQ motif and Ca2+-dependent inactivation inhibitor domain binding in CACNA1D, Förster resonance energy transfer in living cells, … | HEK cells, CFP/YFP FRET ICDI-IQ, plate reader, 10 min; percent FRET-ratio fall versus neutral wells | inhibition, % at 12.3 µM | actives 0.098% (n = 340,000) | AID 743397;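 active = mean replicate inhibition of at least 30% and at least 1% of replicates passing that level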;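 note: 0% = median of the neutral control wells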
ADAM17 inh: ADAM17 inhibitors, primary screen, biochemical, QFRET; recombinant ADAM17, EDANS/DABCYL FRET peptide cleavage; inhibition, % at 6.95 µM; actives 0.83% (n = 370,000);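 active = inhibition above the mean of compounds lying between control limits plus 3 SD, set per campaign, cut at about 8.5% in these data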;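 note: 0% = DMSO-only wells as the low control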
Target sequence (P78536 215-824 limits assumed): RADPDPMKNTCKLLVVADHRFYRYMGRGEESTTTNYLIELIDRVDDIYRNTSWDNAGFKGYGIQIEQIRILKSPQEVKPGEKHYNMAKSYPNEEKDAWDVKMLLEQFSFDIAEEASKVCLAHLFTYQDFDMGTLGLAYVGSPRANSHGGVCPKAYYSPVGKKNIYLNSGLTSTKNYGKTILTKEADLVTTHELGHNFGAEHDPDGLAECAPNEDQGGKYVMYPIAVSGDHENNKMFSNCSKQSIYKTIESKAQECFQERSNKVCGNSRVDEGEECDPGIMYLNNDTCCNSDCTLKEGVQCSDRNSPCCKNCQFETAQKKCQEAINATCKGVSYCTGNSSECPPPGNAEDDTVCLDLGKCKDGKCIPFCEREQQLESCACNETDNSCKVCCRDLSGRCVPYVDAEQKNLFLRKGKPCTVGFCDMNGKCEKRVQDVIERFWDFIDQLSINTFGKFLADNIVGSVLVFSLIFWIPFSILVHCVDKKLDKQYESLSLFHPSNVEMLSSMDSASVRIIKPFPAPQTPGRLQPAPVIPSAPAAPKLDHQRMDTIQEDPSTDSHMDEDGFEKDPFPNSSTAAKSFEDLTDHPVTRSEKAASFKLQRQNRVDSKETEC
NRP1-CendR mod: modulators of CendR peptide binding to NRP-1, primary screen, biochemical, fluorescence polarization, uHTS | FAM-RPARPAR peptide binding to NRP-1 | inhibition, % at 25 µM | actives 0.85% (n = 360,000) | AID 602438, 2012;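 active = inhibition or corrected inhibition above about 18%, plus a signal ratio from 0.5 to 1.5, limit read from the data, passing the limit was not always enough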
ADAM10 inh: human ADAM10 inhibitors, primary screen, biochemical, QFRET, HTS. Disintegrin and metalloproteinase domain-containing protein 10 (Homo sapiens), O14672. recombinant ADAM10, EDANS/DABCYL FRET peptide cleavage, 3 h. inhibition, % at 7 µM. actives 0.62% (n = 370,000). AID 720582, 2013;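 active = inhibition above a per-campaign cutoff equal to the mean of compounds falling between control-based bounds plus 3 SD, cut at about 20% in these data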;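 note: 0% = DMSO wells while the 100% control is not disclosed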
Arr AP2 block: inhibitors of beta-arrestin/AP2 binding, primary screen, biochemical, GPCR trafficking, flow cytometry; beta-arrestin 1 C-terminal peptide binding to AP2 beta2-adaptin appendage (human); FITC-arrestin peptide / GST-AP2 beads; AP2 beta2 appendage carries R879A mutation; inhibition, % at 10 µM; actives 0.31% (n = 340,000);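 active = inhibition above a set limit, near 3 SD of compounds lacking own fluorescence, cut at about 54% in these data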;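 note: plate controls were DMSO wells for no effect and 5 µM unlabelled arrestin peptide for full effect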
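Material – GST-tagged AP2 beta2-adaptin appendage (R879A) on 4 µm glutathione beads · Probe or stimulus – fluorescein-tagged arrestin peptide at 50 nM final · Timing – 12 min plus 1 h, RT · Detection – bead flow cytometry, FITC channel · Read-out basis – inhibition as reduced fluorescein signal on beads, percent · Medium – PBS plus Tween 20 (0.05%) and BSA (0.1%)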
FAS-TE inh: FAS thioesterase domain inhibitors, primary screen, biochemical, fluorescence intensity, uHTS | Fatty acid synthase (Homo sapiens), P49327 | recombinant FAS-TE, OMFH fluorogenic substrate, fluorescence endpoint | inhibition, % at 15 µM | actives 0.67% (n = 360,000) | AID 602261, 2012;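 active = compounds whose normalised, plate-corrected inhibition of enzyme fluorescence in the single-dose primary screen is 50% or more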;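 note: 0% = DMSO with enzyme and 100% = substrate without enzyme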
ADAM10 confirm: human ADAM10 inhibitors, confirmation, biochemical, QFRET, triplicate | shares compounds with ADAM10 inh | actives 1% (n = 2,100) | ADAM10 QFRET peptide cleavage, EDANS fluorescence | inhibition, % at 6.95 µM;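 active = inhibition above about 20% chosen separately for each screening run, limit read from the data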;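 note: 0% = DMSO wells and 100% = marimastat wells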
ADAM17 ctr: ADAM17 inhibitors, counter-screen for ADAM10 exosite inhibitor project, biochemical, QFRET, high throughput; shares compounds with ADAM10 inh; ADAM17 QFRET peptide cleavage, EDANS fluorescence; inhibition, % at 6.95 µM; actives 0.5% (n = 2,100);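 active = mean triplicate inhibition above the solvent-only control wells' mean plus 3 SD, cut at about 12% in these data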;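 note: 0% = DMSO wells and 100% = marimastat wells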
ADAM10 ctr: ADAM10 inhibitors, counter-screen for ADAM17 exosite inhibitor project, biochemical, FRET, human ADAM10. inhibition, % at 6.95 µM. actives 47% (n = 2,900). shares compounds with ADAM17 inh. recombinant ADAM10, EDANS/DABCYL FRET peptide cleavage, 3 h;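 active = mean inhibition over the triplicate runs exceeds the activity threshold set in the earlier primary screen, cut at about 20% in these data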;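 note: 0% = DMSO wells and 100% = marimastat wells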
ADAM17 confirm: ADAM17 inhibitors, hit retest, confirmation, biochemical, QFRET peptide cleavage; shares compounds with ADAM17 inh; recombinant ADAM17, EDANS/DABCYL QFRET peptide cleavage; inhibition, % at 6.95 µM; actives 65% (n = 2,900); AID 743257, 2014;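 active = mean inhibition across replicates above the hit cutoff set in the primary screen, cut at about 8.5% in these data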;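 note: 0% = DMSO wells and 100% = marimastat wells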
An asterisk follows results filed as active; x = no result given.

SMILES	CaV13 ICDI inh	ADAM17 inh	NRP1-CendR mod	ADAM10 inh	Arr AP2 block	FAS-TE inh	ADAM10 confirm	ADAM17 ctr	ADAM10 ctr	ADAM17 confirm
COc1ccc(C(=O)OCC(=O)NCc2ccco2)cc1S(=O)(=O)N1CCN(c2cccc(Cl)c2)CC1	x	16.9*	-4.9	28.6*	0.1	20.2	8.9	2.4	28.2*	18.2*
CC(=O)NS(=O)(=O)c1ccc(NC(=S)Nc2ccccc2)cc1	-21.0	-1.1	7.1	1.2	1.6	-5.2	x	x	x	x
C[C@@H](NC(=O)c1nc[nH]c1C(=O)N[C@@H](CCCCNC(=O)OC(C)(C)C)C(=O)OC(C)(C)C)c1ccccc1	-5.1	22.1*	-9.5	42.8*	-1.4	17.9	-0.9	0.4	37.3*	16.4*
Cc1ccc(SCCNC(=O)c2ccc(C)c(S(=O)(=O)Nc3cccc(C)c3)c2)cc1	x	12.0*	-9.9	27.0*	-4.4	30.4	6.9	3.0	30.4*	17.2*
O=C(NCc1ccccc1)C(CCc1ccccc1)n1c(=O)c(-c2ccccc2)nc2ccccc21 (centres undefined)	-10.9	-22.8	-13.0	-85.2	x	x	x	x	x	x
CCOC(=O)c1c(C)[nH]c(C)c1C(=O)COC(=O)c1cccc(C)c1O	-8.1	9.3*	5.5	20.0*	-6.8	18.5	6.0	1.1	7.2	7.5
N/C(=N\OC(=O)CCCc1ccccc1)c1ccccc1	-7.4	-1.6	9.2	6.3	-26.2	8.4	x	x	x	x
C[C@@H](OC(=O)c1[nH]cnc1C(=O)NCc1ccc(CNC(=O)OC(C)(C)C)cc1)c1ccccc1	-5.4	25.3*	-12.4	39.9*	-3.3	28.6	0.5	0.6	22.2*	11.5*
CCCCNC(=O)C[C@H]1C[C@@]2(C(=O)OC)C(=C[C@H](C(C)(C)C)O[C@@H]2C)N(CCC2=CCCCC2)C1=O	-8.4	2.3	x	9.6	x	x	x	x	x	x
O=C(NCC1CC1)c1cc2c(c(-c3cccc(-c4ccccc4F)c3)n1)[C@@H](CCO)N(C(=O)CC1CC1)C2	-10.2	10.4*	7.1	35.1*	x	12.7	2.5	1.8	10.6	9.6*
Cc1ccc(NC(=O)c2cc3c(s2)CCCC3)cc1S(=O)(=O)Nc1ccccc1Cl	-5.3	15.9*	-2.3	24.5*	34.8	28.3	52.0*	14.6*	22.4*	15.4*
Cc1cccc(C(=O)Nc2cccc(NC(=O)c3ccccc3)c2)c1	-18.3	10.3*	5.7	25.9*	-3.0	9.9	2.9	-0.3	15.6	10.8*
CCOc1ccc(-c2csc(NC(=O)CSC3=NC(=O)CN3C(C)=O)n2)c2ccccc12	-4.7	4.5	-1.8	3.0	8.3	-148.8	x	x	x	x
O=C(Nc1ccccc1Cl)Nc1ccnn1C1CCN(C(=O)C2CCOC2)CC1 (centres undefined)	-5.2	-0.5	-1.5	-0.6	x	-6.1	x	x	x	x
CN(c1cccnc1)c1ccc(NC(=O)Cc2c[nH]c3ccccc23)cc1-c1ccc(F)c(F)c1	x	-3.4	x	-6.9	x	x	x	x	x	x
O=C(Nc1ccc(C(F)(F)F)cc1)C1CCCCN1S(=O)(=O)c1ccccc1 (centres undefined)	-15.7	10.1*	-2.9	28.1*	-5.2	23.6	4.0	0.9	14.7	7.3
CC(C)Oc1ccc(C(=O)NC2(C(F)(F)F)NC(=O)N(CCCc3ccccc3)C2=O)cc1 (centres undefined)	-5.2	10.3*	-13.3	25.3*	0.5	26.5	5.1	1.0	31.4*	17.7*
Cc1cc(NC(=O)CS(=O)(=O)c2cn(Cc3cccc(Cl)c3)c3ccccc23)no1	-5.1	10.7*	-11.3	20.1*	x	12.1	0.2	0.5	11.0	7.2
CC(C)[C@H](NS(=O)(=O)c1ccccc1)C(=O)OCC(=O)Nc1ccccc1Sc1ccccc1	-4.3	9.6*	2.5	19.8*	9.2	27.9	5.1	2.2	18.0	9.1*
O=C(Nc1ccc(F)cc1)Nc1ccccc1NS(=O)(=O)c1cccs1	-13.9	2.3	10.2	1.1	3.9	0.1	x	x	x	x
Cc1cc(-c2n[nH]c(=S)n2/N=C/c2ccccc2[N+](=O)[O-])n[nH]1	-4.1	10.9*	1.6	21.1*	11.6	-8.2	-1.4	-0.3	0.3	4.1
CCOC(=O)N1CCN(C(=O)COc2ccc(S(=O)(=O)NC3CCCCC3)cc2C)CC1	-1.2	1.5	5.5	5.0	-1.9	-6.4	x	x	x	x
COc1ccc(NS(=O)(=O)c2cccc(NC(=O)CCC(=O)c3ccc(Cl)cc3)c2)cc1	-2.2	14.2*	-10.7	29.5*	0.5	24.6	6.7	2.5	34.0*	19.2*
COC(=O)[C@]1(CNC(C)=O)CC(=O)N(C)[C@@H]1c1ccccc1	x	-1.2	x	-2.7	x	x	x	x	x	x
C/C(=N\N=C(/N)SC1CC(=O)N(c2ccc(Br)cc2)C1=O)c1cccs1 (centres undefined)	-6.6	11.7*	-0.8	23.5*	24.7	24.4	4.9	2.3	19.7	20.5*
O=C(COc1ccc(Cl)cc1Cl)N1CCCN(C(=O)COc2ccc(Cl)cc2Cl)CC1	-5.3	9.8*	7.1	25.4*	2.4	35.9	4.0	0.9	19.5	9.2*
O=C(NCCc1ccc(Cl)cc1)C1CCC(=O)N(C2CCCCCC2)C1 (centres undefined)	-2.1	-1.2	1.8	-1.2	-8.1	-5.4	x	x	x	x
